Reference: ChEMBL document CHEMBL5058577, “EUbOPEN Chemogenomics Library 2 (Multiplex)” (2022)

System: U2OS
Test: Multiplex assay against U2OS
Format: toxicity, cell-based
Conditions: human
Procedure, shortened: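 Live cells carried four stains from seeding: Hoechst33342, BioTracker Green Microtubule Cytoskeleton Dye, MitoTracker Red and Annexin V Alexa Fluor 680. They were imaged on a CQ1 microscope at 37°C and 5% CO2 after compound addition. Using CellPathfinder machine-learning gating, cells were split into Hoechst high-intensity objects or normal cells, normal cells into healthy, pyknosed or fragmented nuclei, and pyknosed cells into mitotic or apoptotic; tubulin, mitochondrial-mass and membrane-permeability phenotypes are per cents of healthy-nucleus cells.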

[1] = 12 h, 1 µM, compound concentration 1 uM, replicate 1
[2] = 12 h, 1 µM, compound concentration 1 uM, replicate 2
[3] = 12 h, 10 µM, compound concentration 10 uM, replicate 1
[4] = 12 h, 10 µM, compound concentration 10 uM, replicate 2
[5] = 24 h, 1 µM, compound concentration 1 uM, replicate 1
[6] = 24 h, 1 µM, compound concentration 1 uM, replicate 2
[7] = 24 h, 10 µM, compound concentration 10 uM, replicate 1
[8] = 24 h, 10 µM, compound concentration 10 uM, replicate 2
[9] = 48 h, 1 µM, compound concentration 1 uM, replicate 1
[10] = 48 h, 1 µM, compound concentration 1 uM, replicate 2
[11] = 48 h, 10 µM, compound concentration 10 uM, replicate 1
[12] = 48 h, 10 µM, compound concentration 10 uM, replicate 2

In the case of `O=C(NCCN1CCC(n2c(=O)[nH]c3cc(Cl)ccc32)CC1)c1ccc(F)cc1` [HALOPEMIDE], the “Population Apoptotic (%)” value [1] is reported as 95%, the “Population Fragmented Nuclei (%)” value [1] is reported as 24% and the “Population Healthy Nuclei (%)” value [1] is reported as 65%. The “Population Hoechst High Intensity Objects (%)” value [1] was 1%, the “Population Membrane Permeable-Phenotype (%)” value [1] was 6% and the “Population Mitochondria Different-Phenotype (%)” value [1] was 1%. The “Population Mitotic Cells (%)” value [1] was 4%, the “Population Normal (%)” value [1] was 98% and the “Population Pyknosed Nuclei (%)” value [1] was 10%. The “Population Tubulin-Different-Phenotype (%)” value [1] was 2%, the “Total Cell Count” value [1] was 209 and the “Population Apoptotic (%)” value [2] was 50%. The “Population Fragmented Nuclei (%)” value [2] was 13%, the “Population Healthy Nuclei (%)” value [2] was 79% and the “Population Hoechst High Intensity Objects (%)” value [2] was 0%. The “Population Membrane Permeable-Phenotype (%)” value [2] was 7%, the “Population Mitochondria Different-Phenotype (%)” value [2] was 2% and the “Population Mitotic Cells (%)” value [2] was 50%. The “Population Normal (%)” value [2] was 100%, the “Population Pyknosed Nuclei (%)” value [2] was 7% and the “Population Tubulin-Different-Phenotype (%)” value [2] was 3%. For the same molecule, the “Total Cell Count” value [2] was 105, the “Population Apoptotic (%)” value [3] was 68% and the “Population Fragmented Nuclei (%)” value [3] was 19%. The “Population Healthy Nuclei (%)” value [3] was 65%, the “Population Hoechst High Intensity Objects (%)” value [3] was 4% and the “Population Membrane Permeable-Phenotype (%)” value [3] was 23%. The “Population Mitochondria Different-Phenotype (%)” value [3] was 11%, the “Population Mitotic Cells (%)” value [3] was 31% and the “Population Normal (%)” value [3] was 95%. The “Population Pyknosed Nuclei (%)” value [3] was 15%, the “Population Tubulin-Different-Phenotype (%)” value [3] was 15% and the “Total Cell Count” value [3] was 244. For the same molecule, the “Population Apoptotic (%)” value [4] was 61%, the “Population Fragmented Nuclei (%)” value [4] was 12% and the “Population Healthy Nuclei (%)” value [4] was 78%. For the same molecule, the “Population Hoechst High Intensity Objects (%)” value [4] was 1%, the “Population Membrane Permeable-Phenotype (%)” value [4] was 26% and the “Population Mitochondria Different-Phenotype (%)” value [4] was 32%. The “Population Mitotic Cells (%)” value [4] was 38%, the “Population Normal (%)” value [4] was 98% and the “Population Pyknosed Nuclei (%)” value [4] was 8%. For the same molecule, the “Population Tubulin-Different-Phenotype (%)” value [4] was 27%, the “Total Cell Count” value [4] was 152 and the “Population Apoptotic (%)” value [5] was 91%. For the same molecule, the “Population Fragmented Nuclei (%)” value [5] was 22%, the “Population Healthy Nuclei (%)” value [5] was 68% and the “Population Hoechst High Intensity Objects (%)” value [5] was 1%. The “Population Membrane Permeable-Phenotype (%)” value [5] was 6%, the “Population Mitochondria Different-Phenotype (%)” value [5] was 1% and the “Population Mitotic Cells (%)” value [5] was 8%. The “Population Normal (%)” value [5] was 98%, the “Population Pyknosed Nuclei (%)” value [5] was 9% and the “Population Tubulin-Different-Phenotype (%)” value [5] was 1%. For the same molecule, the “Total Cell Count” value [5] was 241, the “Population Apoptotic (%)” value [6] was 81% and the “Population Fragmented Nuclei (%)” value [6] was 15%. The “Population Healthy Nuclei (%)” value [6] was 72%, the “Population Hoechst High Intensity Objects (%)” value [6] was 0% and the “Population Membrane Permeable-Phenotype (%)” value [6] was 10%. For the same molecule, the “Population Mitochondria Different-Phenotype (%)” value [6] was 3%, the “Population Mitotic Cells (%)” value [6] was 18% and the “Population Normal (%)” value [6] was 99%. The “Population Pyknosed Nuclei (%)” value [6] was 12%, the “Population Tubulin-Different-Phenotype (%)” value [6] was 8% and the “Total Cell Count” value [6] was 132. For the same molecule, the “Population Apoptotic (%)” value [7] was 75%, the “Population Fragmented Nuclei (%)” value [7] was 17% and the “Population Healthy Nuclei (%)” value [7] was 64%. For the same molecule, the “Population Hoechst High Intensity Objects (%)” value [7] was 2%, the “Population Membrane Permeable-Phenotype (%)” value [7] was 15% and the “Population Mitochondria Different-Phenotype (%)” value [7] was 10%. The “Population Mitotic Cells (%)” value [7] was 25%, the “Population Normal (%)” value [7] was 97% and the “Population Pyknosed Nuclei (%)” value [7] was 18%. For the same molecule, the “Population Tubulin-Different-Phenotype (%)” value [7] was 7%, the “Total Cell Count” value [7] was 271 and the “Population Apoptotic (%)” value [8] was 63%. The “Population Fragmented Nuclei (%)” value [8] was 16%, the “Population Healthy Nuclei (%)” value [8] was 71% and the “Population Hoechst High Intensity Objects (%)” value [8] was 3%. For the same molecule, the “Population Membrane Permeable-Phenotype (%)” value [8] was 26%, the “Population Mitochondria Different-Phenotype (%)” value [8] was 23% and the “Population Mitotic Cells (%)” value [8] was 36%. The “Population Normal (%)” value [8] was 96%, the “Population Pyknosed Nuclei (%)” value [8] was 12% and the “Population Tubulin-Different-Phenotype (%)” value [8] was 21%. The “Total Cell Count” value [8] was 159, the “Population Apoptotic (%)” value [9] was 68% and the “Population Fragmented Nuclei (%)” value [9] was 16%. For the same molecule, the “Population Healthy Nuclei (%)” value [9] was 75%, the “Population Hoechst High Intensity Objects (%)” value [9] was 2% and the “Population Membrane Permeable-Phenotype (%)” value [9] was 4%. The “Population Mitochondria Different-Phenotype (%)” value [9] was 2%, the “Population Mitotic Cells (%)” value [9] was 32% and the “Population Normal (%)” value [9] was 97%. For the same molecule, the “Population Pyknosed Nuclei (%)” value [9] was 7%, the “Population Tubulin-Different-Phenotype (%)” value [9] was 2% and the “Total Cell Count” value [9] was 337. The “Population Apoptotic (%)” value [10] was 95%, the “Population Fragmented Nuclei (%)” value [10] was 17% and the “Population Healthy Nuclei (%)” value [10] was 69%. For the same molecule, the “Population Hoechst High Intensity Objects (%)” value [10] was 1%, the “Population Membrane Permeable-Phenotype (%)” value [10] was 9% and the “Population Mitochondria Different-Phenotype (%)” value [10] was 5%. For the same molecule, the “Population Mitotic Cells (%)” value [10] was 4%, the “Population Normal (%)” value [10] was 98% and the “Population Pyknosed Nuclei (%)” value [10] was 12%. The “Population Tubulin-Different-Phenotype (%)” value [10] was 6%, the “Total Cell Count” value [10] was 187 and the “Population Apoptotic (%)” value [11] was 81%. The “Population Fragmented Nuclei (%)” value [11] was 15%, the “Population Healthy Nuclei (%)” value [11] was 69% and the “Population Hoechst High Intensity Objects (%)” value [11] was 3%. The “Population Membrane Permeable-Phenotype (%)” value [11] was 10%, the “Population Mitochondria Different-Phenotype (%)” value [11] was 5% and the “Population Mitotic Cells (%)” value [11] was 18%. The “Population Normal (%)” value [11] was 96%, the “Population Pyknosed Nuclei (%)” value [11] was 14% and the “Population Tubulin-Different-Phenotype (%)” value [11] was 5%. For the same molecule, the “Total Cell Count” value [11] was 382, the “Population Apoptotic (%)” value [12] was 77% and the “Population Fragmented Nuclei (%)” value [12] was 13%. The “Population Healthy Nuclei (%)” value [12] was 67%, the “Population Hoechst High Intensity Objects (%)” value [12] was 6% and the “Population Membrane Permeable-Phenotype (%)” value [12] was 16%. The “Population Mitochondria Different-Phenotype (%)” value [12] was 12%, the “Population Mitotic Cells (%)” value [12] was 22% and the “Population Normal (%)” value [12] was 93%. For the same molecule, the “Population Pyknosed Nuclei (%)” value [12] was 18%, the “Population Tubulin-Different-Phenotype (%)” value [12] was 6% and the “Total Cell Count” value [12] was 197.
